Laboratory results from ChEMBL document CHEMBL1158548, “Tetrahydrochromenoimidazoles as potassium-competitive acid blockers (P-CABs): structure-activity relationship of their antisecretory properties and their affinity toward the hERG channel” (J Med Chem, 2010).

How the values were obtained:
[1] = Inhibition of H+/K+ ATPase in hog gastric mucosa by malachite green based competitive binding assay; type: tissue-based, Sus scrofa
Summary of the method: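 Hog gastric mucosa H+/K+-ATPase, isolated enzyme; competitive binding assay run at pH 7.4; pIC50 reported as geometric mean of 4-5 measurements.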

hERG (KCNH2) = hERG (KCNH2) (Homo sapiens, UniProt Q12809); assay: Inhibition of human ERG expressed in CHO-K1 cells at 10 uM by whole-cell patch clamp technique; type: cell-based; conditions: CHO-K1 cells that express human ERG
hERG (KCNH2), sequence (Q12809 whole entry): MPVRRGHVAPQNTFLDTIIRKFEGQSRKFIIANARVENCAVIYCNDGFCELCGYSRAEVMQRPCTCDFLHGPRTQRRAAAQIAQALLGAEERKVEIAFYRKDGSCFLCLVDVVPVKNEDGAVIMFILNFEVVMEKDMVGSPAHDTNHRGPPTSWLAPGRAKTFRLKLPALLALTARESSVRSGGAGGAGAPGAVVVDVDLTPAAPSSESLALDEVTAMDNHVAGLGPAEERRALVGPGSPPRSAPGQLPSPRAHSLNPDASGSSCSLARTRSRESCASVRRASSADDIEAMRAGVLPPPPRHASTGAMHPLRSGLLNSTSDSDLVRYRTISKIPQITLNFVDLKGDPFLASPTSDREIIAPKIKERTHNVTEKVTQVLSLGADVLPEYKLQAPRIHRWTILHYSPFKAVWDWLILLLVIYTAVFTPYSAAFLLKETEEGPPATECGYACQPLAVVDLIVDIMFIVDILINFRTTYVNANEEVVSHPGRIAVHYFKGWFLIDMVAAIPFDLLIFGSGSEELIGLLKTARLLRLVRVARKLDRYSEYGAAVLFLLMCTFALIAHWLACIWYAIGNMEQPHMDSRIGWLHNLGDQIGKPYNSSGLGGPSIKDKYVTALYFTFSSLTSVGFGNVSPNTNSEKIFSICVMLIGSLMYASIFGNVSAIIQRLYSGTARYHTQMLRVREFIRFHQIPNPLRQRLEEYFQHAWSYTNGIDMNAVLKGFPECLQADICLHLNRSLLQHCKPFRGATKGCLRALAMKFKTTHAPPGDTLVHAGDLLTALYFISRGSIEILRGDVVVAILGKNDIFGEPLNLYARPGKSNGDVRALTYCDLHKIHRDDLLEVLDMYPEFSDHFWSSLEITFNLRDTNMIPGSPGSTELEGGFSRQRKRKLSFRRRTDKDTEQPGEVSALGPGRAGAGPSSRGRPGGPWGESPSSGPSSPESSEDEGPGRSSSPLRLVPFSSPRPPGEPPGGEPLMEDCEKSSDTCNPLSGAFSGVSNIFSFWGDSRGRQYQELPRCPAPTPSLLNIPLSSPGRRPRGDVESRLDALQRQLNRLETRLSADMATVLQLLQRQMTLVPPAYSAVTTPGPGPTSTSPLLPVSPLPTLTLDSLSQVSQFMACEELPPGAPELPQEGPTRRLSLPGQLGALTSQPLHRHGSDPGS
Summary of the method: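 CHO-K1 cells stably transfected with hERG; whole-cell patch clamp recording of tail currents with test compound at 10 μM, three cells per compound; relative block of tail current amplitude given as arithmetic mean.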

Rattus norvegicus = assay: Inhibition of pentagastrin-stimulated acid secretion in intraduodenally dosed perfused Sprague-Dawley rat Ghosh Schild model; type: functional; conditions: intraduodenal
[2] = Dissociation constant, pKa at pH 2.0 to 11.0 by potentiometric cosolvent titration; type: physicochemical
[3] = Octanol/aqueous KCl distribution coefficient, log D at pH 7.4 by potentiometric titration; type: physicochemical
Summary of the method: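 Octanol/aqueous KCl distribution coefficient from potentiometric titrations across pH 2.0-11.0 at 25 °C.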

[4] = Partition coefficient, log D by HPLC; type: physicochemical; conditions: octanol/water
Summary of the method: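 logD by reversed-phase HPLC at 37 °C, calibrated with seven reference substances of known logD.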

Gastric gland = assay: Inhibition of acid secretion in New Zealand White rabbit intact gastric glands assessed as [14C]dimethylaminopyridine accumulation by radioactivity; type: functional, tissue-based; conditions: Oryctolagus cuniculus
Summary of the method: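 Gastric glands isolated intact from New Zealand rabbits; cellular activity read as reduced accumulation of the weak base 14C-dimethylaminopyridine; pIC50 given as geometric mean of 4-5 determinations.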

| Compound | pIC50 [1] | inhibition at 10 µM (hERG (KCNH2)) | ED50 (Rattus norvegicus) | pKa ([2]; read-out: pKa) | logD [3] | logD [4] | IC50 (Gastric gland) | pKa [2] |
| --- | --- | --- | --- | --- | --- | --- | --- | --- |
| Cc1sccc1[C@@H]1CCc2c(C(=O)N(C)C)cc3c(nc(C)n3C)c2O1 | 6.3 | 18% | 0.3 µmol/kg | 5.66 | 2.32 | 2.7 | 1000 nM |  |
| COCc1nc2c3c(c(C(=O)N(C)C)cc2n1C)CC[C@@H](c1ccccc1C)O3 | 4.57 | 7% | 3 µmol/kg |  |  | 2.9 | 45700 nM |  |
| Cc1ccccc1[C@@H]1CCc2c(C(=O)NC3CC3)cc3c(nc(C)n3C)c2O1 | 4.9 | 43% | 0.3 µmol/kg |  |  | 3 | 794 nM | 5.68 |
| Cc1nc2c3c(c(C(=O)N(C)C)cc2n1C)CC[C@@H](c1ccccc1F)O3 | 4.9 | 9% | 0.5 µmol/kg | 5.55 | 2.41 | 2.7 | 1580 nM |  |
| Cc1ccccc1[C@@H]1CCc2c(C(=O)NC3COC3)cc3c(nc(C)n3C)c2O1 | 4.6 | 49% | 2 µmol/kg |  |  | 2.6 | 10000 nM |  |
| Cc1nc2c3c(c(C(=O)N(C)C)cc2n1C)CC[C@@H](c1ccccc1Cl)O3 |  | 13% | 0.4 µmol/kg | 5.45 | 2.86 | 3 | 1580 nM |  |
| CONC(=O)c1cc2c(nc(C)n2C)c2c1CC[C@@H](c1ccccc1C)O2 | 4.6 | 13% | 1.8 µmol/kg |  |  | 2.6 | 10000 nM |  |
| Cc1ccccc1[C@@H]1CCc2c(C(=O)N3CCCC3)cc3c(nc(C)n3C)c2O1 | 5.4 | 43% | 0.7 µmol/kg |  |  | 3.1 | 794 nM | 5.7 |
| Cc1nc2c3c(c(C(=O)N4CCC4)cc2n1C)CC[C@@H](c1ccccc1)O3 | 4.9 | 18% | 0.3 µmol/kg |  |  | 2.6 | 2510 nM |  |
| CNC(=O)c1cc2c(nc(C)n2C)c2c1CC[C@@H](c1ccccc1)O2 | 4.8 | 26% | 0.5 µmol/kg |  |  | 2.4 | 6310 nM |  |
| Cc1ccccc1[C@@H]1CCc2c(C(=O)N3CC(F)(F)C3)cc3c(nc(C)n3C)c2O1 | 4.7 | 28% | 0.3 µmol/kg |  |  | 3.3 | 3980 nM | 5.36 |
| Cc1ccccc1[C@@H]1CCc2c(C(=O)N(C)C)cn3c(C)c(C)nc3c2O1 |  |  |  | 7.15 |  |  |  |  |
| COCCN(C)C(=O)c1cc2c(nc(C)n2C)c2c1CC[C@@H](c1ccccc1C)O2 | 4.9 | 8% | 1.2 µmol/kg |  |  | 2.9 | 3160 nM |  |
| Cc1ccccc1[C@@H]1CCc2c(C(N)=O)cc3c(nc(C)n3C)c2O1 | 4.8 | 14% | 2 µmol/kg |  |  | 2.5 | 5010 nM |  |
| Cc1ccccc1[C@@H]1CCc2c(C(=O)NC(C)C)cc3c(nc(C)n3C)c2O1 | 4.7 | 30% | 0.45 µmol/kg |  |  | 3.1 | 631 nM |  |
| COC1(C)CN(C(=O)c2cc3c(nc(C)n3C)c3c2CC[C@@H](c2ccccc2C)O3)C1 | 4.3 | 20% | 1 µmol/kg |  |  |  | 3160 nM |  |
| Cc1nc2c3c(c(C(=O)N(C)C)cc2n1C)CC[C@@H](c1ccc(F)cc1Cl)O3 | 5.4 | 33% | 0.1 µmol/kg |  |  | 3 | 794 nM |  |
| C#CCNC(=O)c1cc2c(nc(C)n2C)c2c1CC[C@@H](c1ccccc1C)O2 | 4.7 | 83% | 0.3 µmol/kg |  |  | 3.1 | 2000 nM | 5.58 |
| Cc1ccccc1[C@@H]1CCc2c(C(=O)NCC3CC3)cc3c(nc(C)n3C)c2O1 | 4.7 | 90% | < 0.3 µmol/kg |  |  | 3.3 | 501 nM | 5.76 |
| CCCOC1CN(C(=O)c2cc3c(nc(C)n3C)c3c2CC[C@@H](c2ccccc2C)O3)C1 | 4.9 | 94% | 0.2 µmol/kg |  |  | 3.3 | 1260 nM | 5.62 |
| Cc1ccccc1[C@@H]1CCc2c(C(=O)N3CC(F)C3)cc3c(nc(C)n3C)c2O1 | 5 | 28% | 0.3 µmol/kg |  |  | 3 | 1000 nM | 5.54 |
| CCCNC(=O)c1cc2c(nc(C)n2C)c2c1CC[C@@H](c1ccccc1C)O2 | 4.7 | 66% | < 0.3 µmol/kg |  |  | 3.2 | 631 nM | 5.63 |

| Compound | pIC50 [1] | inhibition at 10 µM (hERG (KCNH2)) | ED50 (Rattus norvegicus) | pKa ([2]; read-out: pKa) | logD [3] | logD [4] | IC50 (Gastric gland) | pKa [2] |
| --- | --- | --- | --- | --- | --- | --- | --- | --- |
| Cc1ccccc1[C@@H]1CCc2c(C(=O)N3CC(O)C3)cc3c(nc(C)n3C)c2O1 | 5 | 11% | 1.2 µmol/kg |  |  | 2.4 | 39800 nM |  |
| Cc1cc(F)ccc1[C@@H]1CCc2c(C(=O)N(C)C)cc3c(nc(C)n3C)c2O1 | 5.6 | 19% | < 0.3 µmol/kg |  |  | 2.9 | 501 nM |  |
| Cc1ccccc1[C@@H]1CCc2c(C(=O)NCC3CCCO3)cc3c(nc(C)n3C)c2O1 (some centres undefined) | 4.3 | 75% | 1 µmol/kg |  |  | 3 | 3160 nM |  |
| Cc1nc2c3c(c(C(=O)N(C)C)cc2n1C)CC[C@@H](c1ccccc1)O3 | 5.3 | 28% | 0.26 µmol/kg |  |  | 2.5 | 3160 nM |  |
| COCCNC(=O)c1cc2c(nc(C)n2C)c2c1CC[C@@H](c1ccccc1C)O2 | 4.9 | 55% | 0.8 µmol/kg |  |  | 2.8 | 3160 nM |  |
| CON(C)C(=O)c1cc2c(nc(C)n2C)c2c1CC[C@@H](c1ccccc1C)O2 | 5.4 | 13% | 0.15 µmol/kg |  |  | 2.9 | 1260 nM | 5.49 |
| CNC(=O)c1cc2c(nc(C)n2C)c2c1CC[C@@H](c1ccc(Cl)cc1)O2 | < 5 | 68% | 0.3 µmol/kg |  |  | 2.9 | 2000 nM |  |
| Cc1nc2c3c(c(C(=O)N(C)C)cc2n1C)CC[C@@H](c1cccs1)O3 | 5 | 9% | 2 µmol/kg |  |  | 2.4 | 50100 nM |  |
| Cc1nnc(-c2cc3c(nc(C)n3C)c3c2CC[C@@H](c2ccccc2C)O3)o1 | 4.6 | 27% | 0.6 µmol/kg |  |  | 3.3 | 5010 nM | 5.17 |
| Cc1nc2c3c(c(C(=O)N4CCC4)cc2n1C)CC[C@@H](c1ccc(Cl)cc1)O3 | 5.3 | 84% | 0.16 µmol/kg |  |  | 3 | 1260 nM |  |
| COCc1cc2c(nc(C)n2C)c2c1CC[C@@H](c1ccccc1C)O2 | 5.1 | 34% | 0.5 µmol/kg |  |  | 3.4 | 1000 nM | 6.24 |
| Cc1ccccc1[C@@H]1CCc2c(C(=O)NCC[S+](C)[O-])cc3c(nc(C)n3C)c2O1 (some centres undefined) | 4.6 | 6% | 1.4 µmol/kg |  |  |  |  |  |
| Cc1ccccc1[C@@H]1CCc2c(C(=O)NCC#N)cc3c(nc(C)n3C)c2O1 | 4.7 | 18% | 3 µmol/kg |  |  | 2.9 | 12600 nM |  |
| Cc1ccccc1[C@@H]1CCc2c(C(=O)NCC3CCCCO3)cc3c(nc(C)n3C)c2O1 (some centres undefined) | < 5 | 54% | 1.2 µmol/kg |  |  | 3.3 | 6310 nM |  |
| CCNC(=O)c1cc2c(nc(C)n2C)c2c1CC[C@@H](c1ccccc1C)O2 | 4.9 | 24% | 0.12 µmol/kg |  |  | 2.9 | 1000 nM | 5.71 |
| Cc1ccccc1[C@@H]1CCc2c(C(=O)N3CCC3)cc3c(nc(C)n3C)c2O1 | 5.5 | 14% | 0.3 µmol/kg |  |  | 2.8 | 794 nM |  |
| CSCCNC(=O)c1cc2c(nc(C)n2C)c2c1CC[C@@H](c1ccccc1C)O2 | 4.8 | 73% | 1 µmol/kg |  |  | 3.2 | 1260 nM |  |
| CCOC1CN(C(=O)c2cc3c(nc(C)n3C)c3c2CC[C@@H](c2ccccc2C)O3)C1 | 4.5 | 70% | 0.4 µmol/kg |  |  | 3 | 794 nM |  |
| Cc1ccccc1[C@@H]1CCc2c(C(=O)N3CCOCC3)cc3c(nc(C)n3C)c2O1 | 4.8 | 4% | 1 µmol/kg |  |  | 2.8 | 5010 nM |  |
| Cc1ccccc1[C@@H]1CCc2c(C(=O)N(C)C)cc3c(nc(CO)n3C)c2O1 |  | 12% | 1 µmol/kg |  |  | 2.5 | 1170 nM |  |
| Cc1ccccc1[C@@H]1CCc2c(C(=O)N3CC(CO)C3)cc3c(nc(C)n3C)c2O1 | 5 | 2% | 1.4 µmol/kg |  |  | 2.4 | 63100 nM |  |
